ChEMBL document CHEMBL1142147, “Action of disinfectant quaternary ammonium compounds against Staphylococcus aureus” (2007)
Calls of active or inactive are those of the source. No cut-off for these calls is given here.

Key:
Staphylococcus aureus [1] = test: Antibacterial activity against 10^7 CFU/ml Staphylococcus aureus ATCC 6538 after 48 hrs; format: functional; settings: ATCC 6538, 48 h
How it was run: (§1)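 Spots of 5 μl inoculum (10-fold dilutions, 1 × 10⁹ to 1 × 10⁵ CFU/ml in HEPES) applied in triplicate. Incubated at 35°C and read visually at 24 and 48 h. MIC taken as no growth or <10 colonies in every spot of the triplicate.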

Staphylococcus aureus [2] = test: Reduction of cell count in Staphylococcus aureus ATCC 6538 between 6 to 18 hrs exposure; format: functional; design: scale not given: the % may be the effect or the level left
How it was run: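 Cells pre-exposed 4 h at 35°C to 9 μg/ml biocide, neutralized, washed, and held in HEPES at 35°C. Samples taken at 0 to 48 h, serially diluted, plated on TSA, incubated 18 h at 37°C and counted as CFU/ml.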

Staphylococcus aureus [3] = test: Antibacterial activity against 10^8 CFU/ml Staphylococcus aureus ATCC 6538 after 48 hrs; format: functional; settings: ATCC 6538, 48 h; how it was run: as §1
Staphylococcus aureus [4] = test: Induction of membrane collapse in Staphylococcus aureus ATCC 6538 at 12 ug/ml; format: functional, organism-based
How it was run: (§2)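 Cells (final 2 × 10⁹ CFU/ml) exposed to 4.5 to 18 μg/ml biocide or HEPES at 25°C, shaken. Samples filtered (0.45 μm) at timed points up to 240 min. K⁺ measured by flame emission at 766.5 nm and 260-nm material by A260. Each expressed as percent of the maximal pool (cetrimide 1 mM; TCA extraction). Mean % leakage at 30 min plotted against concentration.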

Staphylococcus aureus [5] = test: Induction of autolysis in Staphylococcus aureus ATCC 6538 at 9 ug/ml; format: functional, organism-based
How it was run: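 Washed cells (final 2 × 10⁹ CFU/ml) held with biocide at 9 μg/ml in HEPES at 35°C for 4 h, shaken. Then neutralized with lecithin/Tween 80, washed, and resuspended in HEPES at 35°C. Filtrates (0.45 μm) taken at 0, 2, 4, 18, 22 and 24 h and read at A260. Autolysis taken as 260-nm leakage above the TCA-extractable pool.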

Staphylococcus aureus [6] = test: Loss of membrane integrity in Staphylococcus aureus ATCC 6538 at above 4.5 ug/ml; format: functional, organism-based; how it was run: as §2
Staphylococcus aureus [7] = test: Antibacterial activity against 10^5 CFU/ml Staphylococcus aureus ATCC 6538 after 48 hrs; format: functional; settings: ATCC 6538, 48 h; how it was run: as §1
Staphylococcus aureus [8] = test: Antibacterial activity against 10^9 CFU/ml Staphylococcus aureus ATCC 6538 after 48 hrs; format: functional; settings: ATCC 6538, 48 h; how it was run: as §1
Staphylococcus aureus [9] = test: Antibacterial activity against 10^6 CFU/ml Staphylococcus aureus ATCC 6538 after 48 hrs; format: functional; settings: ATCC 6538, 48 h; how it was run: as §1
Staphylococcus aureus [10] = test: Intracellular coagulation in Staphylococcus aureus ATCC 6538 at tested concentrations 4.5, 9, 12 and 15 ug/ml; format: functional, organism-based

CCCCCCCCCC[N+](C)(C)CCCCCCCCCC.[Cl-] [DIDECYLDIMETHYLAMMONIUM CHLORIDE]
MIC (Staphylococcus aureus [1]): 0.4 µg/mL
Activity (Staphylococcus aureus [2]): 90%
MIC (Staphylococcus aureus [3]): 0.6 µg/mL
Activity (Staphylococcus aureus [4]): Active
Activity (Staphylococcus aureus [5]): Active
Activity (Staphylococcus aureus [6]): Active
MIC (Staphylococcus aureus [7]): 0.4 µg/mL
MIC (Staphylococcus aureus [8]): 1.6 µg/mL
MIC (Staphylococcus aureus [9]): 0.4 µg/mL
Activity (Staphylococcus aureus [10]): inactive
